Measurements published in ChEMBL document CHEMBL4732031, “Novel fluorinated ring-fused chlorins as promising PDT agents against melanoma and esophagus cancer” (RSC Med Chem, 2021).

Tests used:
A-375 [1] = experiment: Photocytotoxicity against human A375 cells assessed as cell viability after 24 hrs in presence of light irradiation by MTT assay; type: functional, cell-based; details: A-375, light or radiation study
Method in brief: (§1)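 A375 (DMEM) or OE19 (RPMI 1640) cells were plated overnight and given sensitizer at 1 nM–10 μM, diluted from a 1 mg/mL DMSO stock, with a 1% DMSO vehicle control. After 24 h dark incubation at 37 °C, cells were PBS-washed and refed.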

OE19 [2] = experiment: Photocytotoxicity against human OE19 cells assessed as cell viability after 24 hrs in presence of light irradiation by MTT assay; type: functional, cell-based; details: OE19, light or radiation study; method in brief: as §1
A-375 [3] = experiment: Cytotoxicity against human A375 cells assessed as cell viability measured after 24 hrs by MTT assay; type: cell-based; details: A-375, 24 h
Method in brief: (§2)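 Dark control run in A375 (DMEM) or OE19 (RPMI 1640) cells, plated overnight. Sensitizers were diluted from a 1 mg/mL DMSO stock and given at 1 nM–10 μM, with a 1% DMSO vehicle control. Cells were incubated 24 h at 37 °C in the dark, PBS-washed, refed and not irradiated. Read-out was MTT (0.5 mg/mL, 4 h) with formazan dissolved in HCl/isopropanol, as % of vehicle; IC50 taken from dose–response curves.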

OE19 [4] = experiment: Cytotoxicity against human OE19 cells assessed as cell viability measured after 24 hrs by MTT assay; type: cell-based; details: OE19, 24 h; method in brief: as §2
[5] = Drug uptake in human A375 cells at 500 nM incubated for 24 hrs by fluorescence emission spectroscopic analysis; type: ADME, cell-based; details: a-375, 24 h, 0.5 µM
Method in brief: (§3)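 Cells (5 × 10^5) were exposed to 500 nM sensitizer for 24 h in the dark, then PBS-washed, disrupted in DMSO, scraped and centrifuged. Supernatant fluorescence was read with excitation at 405 and 420 nm. Intracellular concentration was calculated from a calibration curve of each sensitizer in DMSO; mean ± SE.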

[6] = Drug uptake in human OE19 cells at 500 nM incubated for 24 hrs by fluorescence emission spectroscopic analysis; type: ADME, cell-based; details: oe19, 24 h, 0.5 µM; method in brief: as §3

Compound	IC50 (A-375 [1])	IC50 (OE19 [2])	IC50 (A-375 [3])	IC50 (OE19 [4])	Drug uptake [5]	Drug uptake [6]
OCc1nn2c(c1CO)CC1c3nc(c(-c4c(F)c(F)cc(F)c4F)c4ccc([nH]4)c(-c4c(F)c(F)cc(F)c4F)c4nc(c(-c5c(F)c(F)cc(F)c5F)c5ccc([nH]5)c3-c3c(F)c(F)cc(F)c3F)C=C4)C1C2 (stereo not given)	0.072 µM	0.056 µM	> 10 µM	> 10 µM	128 nM	–
OCCOCCNc1c(F)c(F)c(-c2c3nc(c(-c4c(F)c(F)c(NCCOCCO)c(F)c4F)c4ccc([nH]4)c(-c4c(F)c(F)c(NCCOCCO)c(F)c4F)c4nc(c(-c5c(F)c(F)c(NCCOCCO)c(F)c5F)c5ccc2[nH]5)C2Cc5c(CO)c(CO)nn5CC42)C=C3)c(F)c1F (stereo not given)	0.013 µM	0.027 µM	> 10 µM	> 10 µM	254 nM	202 nM
COC(=O)c1nn2c(c1C(=O)OC)CC1c3nc(c(-c4c(F)c(F)c(F)c(F)c4F)c4ccc([nH]4)c(-c4c(F)c(F)c(F)c(F)c4F)c4nc(c(-c5c(F)c(F)c(F)c(F)c5F)c5ccc([nH]5)c3-c3c(F)c(F)c(F)c(F)c3F)C=C4)C1C2 (stereo not given)	6.68 µM	5.61 µM	> 10 µM	> 10 µM	–	–
COC(=O)c1nn2c(c1C(=O)OC)CC1c3nc(c(-c4c(F)c(F)c(NCCOCCO)c(F)c4F)c4ccc([nH]4)c(-c4c(F)c(F)c(NCCOCCO)c(F)c4F)c4nc(c(-c5c(F)c(F)c(NCCOCCO)c(F)c5F)c5ccc([nH]5)c3-c3c(F)c(F)c(NCCOCCO)c(F)c3F)C=C4)C1C2 (stereo not given)	0.913 µM	0.105 µM	> 10 µM	> 10 µM	148 nM	–
